Source: PMC11995438 (Bioorganic & medicinal chemistry, 2023)
In brackets after ≈: the same amount, converted by molar mass. Entries after “also recorded” stand apart in the source; their conditions may differ. *1 amine or outer side, *2 acyl side, *3 side chain or, on linkers, in order; H or OH if unused. Where a SMILES comes first, the peptide text is derived from it. [ ]: non-standard residue; d: D form. X1 = CN([C@H](C(=O)[*:2])[C@@H](O)C(N)=O)[*:1]; Pro(4S-Me) = C[C@@H]1CN[C@H](C(=O)O)C1; N(OH)Ala = C[C@H](NO)C(=O)O; Lac = C[C@H](O)C(=O)O; Dha = C=C(N)C(=O)O

What was measured:
CYP2C9 = CYP2C9 (Homo sapiens, UniProt P11712); test: P450 inhibition in human hepatic microsomes, CYP2C9; assay type: in vitro ADME; conditions: for Human P450 Inhibition 2C9 %Inh.: at 10 μM
CYP1A2 = biological target: T1, CYP1A2 (Homo sapiens, UniProt P05177); test: P450 inhibition in human hepatic microsomes, CYP1A2; assay type: in vitro ADME; conditions: for Human P450 Inhibition 1A2 %Inh.: at 10 μM
T1 sequence (P05177 1-516): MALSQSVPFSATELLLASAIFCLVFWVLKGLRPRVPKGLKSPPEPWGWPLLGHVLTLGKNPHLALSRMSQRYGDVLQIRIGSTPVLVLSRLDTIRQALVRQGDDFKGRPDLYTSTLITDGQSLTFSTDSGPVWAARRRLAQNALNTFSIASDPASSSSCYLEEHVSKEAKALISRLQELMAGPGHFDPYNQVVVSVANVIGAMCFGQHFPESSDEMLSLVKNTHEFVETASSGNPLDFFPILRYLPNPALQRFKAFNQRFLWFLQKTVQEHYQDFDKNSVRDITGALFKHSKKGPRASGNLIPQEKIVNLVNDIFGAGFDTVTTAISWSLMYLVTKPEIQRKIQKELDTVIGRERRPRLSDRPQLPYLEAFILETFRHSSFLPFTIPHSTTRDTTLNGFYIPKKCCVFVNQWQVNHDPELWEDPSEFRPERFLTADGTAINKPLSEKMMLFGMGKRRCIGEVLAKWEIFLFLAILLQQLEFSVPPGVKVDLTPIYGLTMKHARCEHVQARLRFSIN

human MDR1/P-gp = human MDR1/P-gp (Homo sapiens, UniProt P08183); test: MDCK-MDR1 permeability assay; conditions: dog, MDCK-MDR1, pH 7.4
[1] = biological target: human efflux transporter MDR1/P-gp (MDCK cells) (Homo sapiens, UniProt P08183); test: MDCK-MDR1 permeability assay; conditions: for Permeability-MDCK-PgP Substrate?: P-gp substrate classification
CYP3A4 [2] = biological target: T2, CYP3A4 (Homo sapiens, UniProt P08684); test: P450 inhibition in human hepatic microsomes, CYP3A4; conditions: at 10 μM
[3] = biological target: T3, gatorbulin site of tubulin (Bos taurus, UniProt P81947+Q6B856); test: Binding constants by MTC displacement; set-up: species or system calf; conditions: 10 μM tubulin plus 10 μM MTC, compound up to 100 μM
[4] = Plasma protein binding by equilibrium dialysis, human plasma; assay type: in vitro ADME; conditions: for Plasma Protein Binding Human (%free): 2 μM, equilibrium dialysis 6 h, 37 °C
[5] = Kinetic solubility in pH 7.4 phosphate buffered saline; assay type: physicochemical; conditions: 1% DMSO, 24 hours, top concentration 100 μM
[6] = system: HeLa cervical cancer cells; test: MTT viability assay, HeLa; assay type: cell-based; conditions: read-out: IC50 HeLa, 48 h
How it was run: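 HeLa cells grown in DMEM with 10 % FBS at 37 °C, 5 % CO₂. Seeded at 5000 cells/well, attached overnight, then exposed to a concentration series of test compound or 0.5 % DMSO. MTT read-out 48 h after treatment. IC50 by non-linear regression; mean ± SD, n = 3.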

[7] = system: SK-OV-3 ovarian cancer cells; test: MTT viability assay, SK-OV-3; assay type: cell-based; conditions: for IC50: read-out: IC50 SK-OV-3, 48 h
[8] = Plasma protein binding by equilibrium dialysis, mouse plasma; assay type: in vitro ADME; conditions: for Plasma Protein Binding Mouse (%free): 2 μM, equilibrium dialysis 6 h, 37 °C
PAMPA permeability = assay type: in vitro ADME; conditions: for Permeability-PAMPA Tested: 5 μM, pH 7.4, 5 hours; for Permeability-PAMPA Predicted level: predicted from PAMPA
CYP2D6 = CYP2D6 (Homo sapiens, UniProt P10635); test: P450 inhibition in human hepatic microsomes, CYP2D6; assay type: in vitro ADME; conditions: for Human P450 Inhibition 2D6 %Inh.: at 10 μM
β-tubulin = test: Immunoblot analysis of β-tubulin levels in SK-OV-3 cells; assay type: cell-based; conditions: 16 h
How it was run: (§1)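 SK-OV-3 cells seeded at 2 × 10⁵/well and attached 24 h. Medium replaced, then ±1 h preincubation with 10 µM MG-132 before test compound or 0.5 % DMSO for 16 h. Whole-cell lysates normalised by BCA, run on 4–12 % SDS-PAGE, blotted to PVDF and detected by chemiluminescence. Densitometry of a representative blot, normalised to GAPDH and to DMSO without MG-132.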

α-tubulin = test: Immunoblot analysis of α-tubulin levels in SK-OV-3 cells; assay type: cell-based; conditions: 16 h
How it was run: as §1

[9] = biological target: T3, gatorbulin site of tubulin; conditions: cited from earlier work
[10] = system: SK-OV-3-MDR1-M6/6 cell line; conditions: cited from earlier work
[11] = Hepatic microsomal stability, mouse; assay type: in vitro ADME; conditions: liver microsomes, pH 7.4
[12] = Hepatic microsomal stability, human; assay type: in vitro ADME; conditions: liver microsomes, pH 7.4
CYP3A4 [13] = biological target: T2, CYP3A4; test: in vitro; conditions: microsomes
[14] = human, liver microsomes, probe tolbutamide, hydroxylation to hydroxytolbutamide
[15] = human, liver microsomes, probe bufuralol, hydroxylation to 4'-hydroxybufuralol

CC(=O)N1CCN(c2ccc(OCC3COC(Cn4ccnc4)(c4ccc(Cl)cc4Cl)O3)cc2)CC1 (centres unmarked) [Ket, ketoconazole]
inhibition at 1 µM (CYP2C9; [14]): 39%
inhibition at 1 µM (CYP1A2; human, liver microsomes): 13%

CC(C)(C)NCC(O)COc1cccc2c1CC(O)C(O)C2 (centres unmarked) [Nad, nadolol]
Papp A→B at 90 min, 2 µM (human MDR1/P-gp): 1.9 ×10⁻⁶ cm/s
Papp B→A at 90 min, 2 µM (human MDR1/P-gp): 1.5 ×10⁻⁶ cm/s
efflux ratio at 90 min, 2 µM (human MDR1/P-gp): 0.8
Permeability-MDCK-PgP Substrate? [1]: poor or non-

gatorbulin-2 [GB2]
Human P450 Inhibition 3A4 %Inh. (CYP3A4 [2]): < 10 %Inh.
MTC displacement [3]: no MTC displacement
Plasma Protein Binding Human (%free) [4]: 60 %free
Solubility Kinetic [5]: > 100 µM
Human P450 Inhibition 2C9 %Inh. (CYP2C9): 18 %Inh.
IC50 [6]: > 100000 nM
Human P450 Inhibition 1A2 %Inh. (CYP1A2): < 10 %Inh.
IC50 [7]: > 100000 nM
Plasma Protein Binding Mouse (%free) [8]: 88 %free
Permeability-PAMPA Tested (PAMPA permeability): 8.2 10^−6 cm/s
Permeability-PAMPA Predicted level (PAMPA permeability): high
Human P450 Inhibition 2D6 %Inh. (CYP2D6): < 10 %Inh.

C=C1NC(=O)[C@H](C)N(O)C(=O)[C@H]([C@@H](O)C(N)=O)N(C)C(=O)[C@H](C)OC(=O)[C@@H]2C[C@H](C)CN2C1=O [GB1, Gatorbulin-1] (cyclo([Dha][Pro(4S-Me)][Lac][X1][N(OH)Ala]))
Human P450 Inhibition 3A4 %Inh. (CYP3A4 [2]): < 10 %Inh.
Kb (binding affinity, MTC) ([3]; listed as GB1 (1a)): 2.2 ± 0.7 × 10^6 M^−1
Plasma Protein Binding Human (%free) [4]: 76 %free
Solubility Kinetic [5]: > 100 µM
Human P450 Inhibition 2C9 %Inh. (CYP2C9): < 10 %Inh.
IC50 [6]: 590 nM
Permeability-MDCK-PgP Mean Papp A to B ([1]; 2 μM, 90 minutes): 1.8 10^−6 cm/s
Permeability-MDCK-PgP Mean Papp B to A ([1]; 2 μM, 90 minutes): 1.6 10^−6 cm/s
Permeability-MDCK-PgP Substrate? [1]: not a P-gp substrate or is a poor P-gp substrate; also recorded: poor or non-
Human P450 Inhibition 1A2 %Inh. (CYP1A2): 13 %Inh.
depletion of β-tubulin (β-tubulin; 3.2 μM): 80%
preference for β-tubulin over α-tubulin depletion (β-tubulin): ~ 3 fold
reduction of α-tubulin levels (α-tubulin; 10 μM): 80%
effect on α- and β-tubulin levels (α-tubulin; without MG132): induced a reduction of both α- and β-tubulin levels
concentration at which active ([7]; SK-OV-3 and HeLa cells, 48 h): submicromolar
IC50 [7]: 216 nM
Plasma Protein Binding Mouse (%free) [8]: 80 %free
binding affinity reported previously [9]: 1.01e+06 M⁻¹
Permeability-PAMPA Tested (PAMPA permeability): 4.5 10^−6 cm/s
Permeability-PAMPA Predicted level (PAMPA permeability): high
Human P450 Inhibition 2D6 %Inh. (CYP2D6): 11 %Inh.
effectiveness in P-gp overexpressing cells versus parental line [10]: less effective

CNC(=C[N+](=O)[O-])NCCSCc1ccc(CN(C)C)o1 [Ran, ranitidine, reference compound]
Permeability-PAMPA Predicted level (PAMPA permeability): low

CCN(CC)CCNC(=O)c1c(C)[nH]c(/C=C2\C(=O)Nc3ccc(F)cc32)c1C [Sun, sunitinib]
half-life at 1 µM [11]: 13.5 min
half-life at 1 µM [12]: 34.5 min

Nc1ccc(S(=O)(=O)Nc2ccnn2-c2ccccc2)cc1 [Sul, sulfaphenazole, reference compound]
inhibition at 10 µM (CYP1A2; human, liver microsomes): < 10%
inhibition at 10 µM (CYP2D6; [15]): < 10%

NC(=O)N1c2ccccc2C=Cc2ccccc21 [Car, carbamazepine, reference compound]
fraction unbound at 6 h, 2 µM ([4]; human, plasma): 0.25
fraction unbound at 6 h, 2 µM ([8]; mouse, plasma): 0.36

C=C[C@H]1C[N@@]2CC[C@H]1C[C@@H]2[C@@H](O)c1ccnc2ccc(OC)cc12 [Qui, quinidine]
inhibition at 10 µM (CYP2C9; [14]): < 10%
Papp A→B at 90 min, 2 µM (human MDR1/P-gp): 1.6 ×10⁻⁶ cm/s
Papp B→A at 90 min, 2 µM (human MDR1/P-gp): 11.1 ×10⁻⁶ cm/s
inhibition at 10 µM (CYP1A2; human, liver microsomes): < 10%

CC(C)NCC(O)COc1cccc2ccccc12 (centres unmarked) [Pro, propranolol, reference compound]
Papp at 5 h, 5 µM (PAMPA permeability; PAMPA, pH 7.4): 5.7 ×10⁻⁶ cm/s
Permeability-PAMPA Predicted level (PAMPA permeability): high

Cc1nc2c([nH]1)c(=O)n(C)c(=O)n2Cc1ccco1 [Fur, furafylline]
inhibition at 40 µM (CYP2C9; [14]): < 10%
inhibition at 40 µM (CYP1A2; human, microsomes): 82%
inhibition at 40 µM (CYP2D6; [15]): < 10%
inhibition at 40 µM (CYP3A4 [13]): < 10%

COc1cc([C@@H]2c3cc4c(cc3[C@H](O)[C@H]3COC(=O)[C@H]23)OCO4)cc(OC)c1OC [podophyllotoxin, reference compound]
Kb (binding affinity, MTC) [3]: 1.5e+07 M⁻¹

CC(=O)O[C@H]1C(=O)[C@@]2(C)[C@H]([C@H](OC(=O)c3ccccc3)[C@]3(O)C[C@H](OC(=O)[C@H](O)[C@@H](NC(=O)c4ccccc4)c4ccccc4)C(C)=C1C3(C)C)[C@]1(OC(C)=O)CO[C@@H]1C[C@@H]2O [Pac, paclitaxel, reference compound]
Solubility Kinetic [5]: 1.3 µM (≈ 1.11 µg/mL)
